Bioassay records deposited in PubChem by Broad Institute.
rRNA inh HTS = inhibits bacterial ribosomal RNA function over humanized ribosomes. GFP signal change (wild-type ribosome), % (test concentration not listed). E. coli WT GFP vs humanized-ribosome RFP mutants, fluorescence, 24 h; hits give low values; DMSO median 0, no signal -100. hit rate 1.6% among 350,000;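 active means significant combined selectivity score with lowered wild-type GFP, culture density cut under 30%, mutant RFP and density less affected; inactive means any of these conditions unmet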
PDI turbidity = blocks human protein disulfide isomerase activity; P07237; hit rate 0.052% among 350,000; PDI insulin aggregation turbidity, A650, 90 min; inhibition, % at 10 µM; AID 588391;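 active means mean inhibition across replicates of 30% or more, whatever share of single replicates reach that level; inconclusive means mean inhibition below 30% while every single replicate reaches 30%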
Env fusion inh = inhibitors of HIV Env-mediated cell fusion. hit rate 1.1% among 360,000. HeLa-JRFL Env/CEM21 cell fusion, luciferase. inhibition, % at 12.3 µM;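 active means mean replicate inhibition score of at least 50 and every replicate individually at or above 50; inconclusive means only one of the two criteria met; inactive means mean below 50 and not all replicates reaching 50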;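 further: 0% = plate neutral controls and 100% = maraviroc near 300 nM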
ERp5 block = blocks human ERp5 reductase activity on insulin. Q15084. ERp5 insulin aggregation, absorbance 650 nm, 90 min. inhibition, % at 9.99 µM. hit rate 0.05% among 350,000. AID 651711;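 active means mean replicate inhibition above about 25%, with every replicate also reaching it, limit read from the data, passing the limit was not always enough; inconclusive means only one of those two criteria met; inactive means neither criterion met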
Target sequence (Q15084 whole entry, looked up): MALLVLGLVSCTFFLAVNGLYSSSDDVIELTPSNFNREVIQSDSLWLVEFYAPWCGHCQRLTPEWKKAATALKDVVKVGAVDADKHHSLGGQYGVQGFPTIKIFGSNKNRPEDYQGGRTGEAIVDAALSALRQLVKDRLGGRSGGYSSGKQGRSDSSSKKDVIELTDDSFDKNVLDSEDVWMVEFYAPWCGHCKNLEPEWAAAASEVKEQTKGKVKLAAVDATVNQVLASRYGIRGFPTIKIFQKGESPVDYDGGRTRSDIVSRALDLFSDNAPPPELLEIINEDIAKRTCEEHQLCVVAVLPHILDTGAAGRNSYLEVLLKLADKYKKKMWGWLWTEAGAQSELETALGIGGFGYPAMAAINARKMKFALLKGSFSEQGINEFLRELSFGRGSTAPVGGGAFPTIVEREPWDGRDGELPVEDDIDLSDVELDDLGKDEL
PvdQ acylase = blocks Pseudomonas aeruginosa PvdQ acylase activity; purified PvdQ acylase, fluorescence plate reader; inhibition, % at 10 µM; hit rate 0.063% among 340,000; AID 488965; in the data active means inhibition above about 30%, passing the limit was not always enough; inconclusive means no clear call, values can overlap the other calls;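 further: 0% = vehicle neutral wells and 100% = reference inhibitor wells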
FN deposition inh = fibronectin deposition inhibition | inhibition, % at 12.6 µM | AH1F fibroblasts, Alexa488-fibronectin deposition fluorescence, overnight | hit rate 0.086% among 350,000;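 active means mean inhibition across replicates of 30% or more, regardless of how many single replicates reach that level; inconclusive means mean under 30% yet at least half of replicates reach 30%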;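 further: positive control wells lacked labelled fibronectin entirely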
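Material – AH1F fibroblast monolayer, labelled fibronectin deposition · Reagent – labelled fibronectin 24 nM · Timing – 1 h adhesion, overnight exposure · Measured by – fluorescence at 485 nm excitation, 525 nm emission · Read-out – inhibition of fibronectin deposition signal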
HepG2 tox = cytotoxic compounds in HepG2 cells | shares compounds with rRNA inh HTS | HepG2 viability, ATP luminescence, 72 h | activity change, negative = cytotoxicity, unspecified at 26 µM | 30 tested, under 10 active;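 active means compounds whose fitted half-maximal signal-loss concentration is at most twice their highest valid dose; inconclusive means flat curve with 30 to 70% signal loss, or poor fit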
AID977621 = growth inhibition of wild-type GFP E. coli, dose response, H69 mutant RFP, cherry-pick; shares compounds with rRNA inh HTS; E. coli wild-type GFP strain growth, fluorescence, 24 h; activity change, negative = inhibition at 50 µM; 1,900 tested, under 10 active;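 active means Wild-type ribosome reporter drop at least double the humanized mutant ribosome reporter drop, growth loss under a set limit; inconclusive means no clear call, values can overlap the other calls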;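 further: wild-type GFP and H69 mutant RFP strains grown together 50/50 in each well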
AID977628 = growth of wild-type and h24-humanized E. coli strains – h24 mutant RFP vs wild-type GFP, cherry-pick, dose response | activity change, negative = inhibition at 50 µM | 1,900 tested, under 10 active | shares compounds with rRNA inh HTS | E. coli WT GFP strain growth, fluorescence, 24 h;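 active means compound lowering the normal-ribosome reporter at least twice as much as the humanized-ribosome reporter, growth loss under a set limit; inconclusive means no clear call, values can overlap the other calls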;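 further: wild-type GFP and h24 humanized RFP strains co-cultured 1 to 1 per well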
* = called active by the depositor; ? = inconclusive; nt = not tested or not shown; ! = a repeat was not active; [ ] = another dose, or the depositor's remark. In the library only some 2.2% were active in any assay of this set; here they are far more common.

SMILES | rRNA inh HTS | PDI turbidity | Env fusion inh | ERp5 block | PvdQ acylase | FN deposition inh | AID977621 | AID977628 | others
O=C(c1ccccc1)N(c1ccccc1)c1nccc2ccccc12 | -28* | -2 | -13 | 4 | -5 | -2 | -5.5 | nt
CCOc1ccc(CCNC(=O)CN2C(=O)CCSc3ccccc32)cc1 | -20* | 7 | 8 | 3 | -5 | 4 | nt | ?
C[C@H]1CN([C@@H](C)CO)C(=O)c2c(c3ccccc3n2C)-c2ccccc2CO[C@@H]1CN(C)Cc1ccccc1 | -42* | nt | nt | 1 | nt | 0 | ? | ?
C[C@H](CO)N1C[C@H](C)[C@H](CN(C)S(=O)(=O)c2ccc(F)cc2)Oc2ccc(N(C)C)cc2C1=O | -3 | nt | nt | -5 | nt | 5 | nt | nt
CCn1cc(Cl)c(C(=O)Nc2cccc(C(F)(F)F)c2)n1 | -23* | 9 | -15 | 0 | 0 | 7 | -16 | nt
C[C@H](CO)N1C[C@H](C)[C@@H](CN(C)Cc2ccccc2)Oc2ccc(NC(=O)Cc3cn(C)c4ccccc34)cc2C1=O | 4 | nt | 10[16.7 µM] | 1 | nt | nt | nt | nt
COC(=O)c1ccccc1NC(=O)C1COc2ccccc2O1 (stereo unspecified) | nt | 0 | nt | nt | 6 | nt | nt | nt
Oc1ccccc1Oc1ncc(Br)c(Cl)n1 | -25* | 5 | -1 | -6 | 0 | -2 | nt | 3.7
O=C(Nc1cccc(O)c1)c1cccc(C(=O)Nc2cccc(O)c2)c1 | -15 | -6 | -11 | 2 | -13 | -3 | nt | nt
Cc1nn(Cc2ccc(Cl)cc2)c(C)c1NC(=O)c1cc(-c2ccc3c(c2)OCO3)on1 | nt | 1 | 30 | nt | -13 | 5 | nt | nt
CCOC(=O)c1c(C)[nH]c(C)c1S(=O)(=O)NCC1CCN(Cc2ccccc2F)CC1 | 5 | 2 | 7 | 0 | -12 | 0 | nt | nt
CC1Cc2ccccc2N1C(=O)CN1C(=O)NC(C)(CCc2ccccc2)C1=O (stereo unspecified) | -18* | -4 | -2 | 1 | 4 | -24 | -3.6 | -13
COc1ccc(-c2cn(-c3ccc(C)c(C)c3)c(=S)[nH]2)cc1OC | 2 | 1 | 7 | 4 | 6 | -7 | nt | nt
C[C@H]1CN([C@@H](C)CO)C(=O)c2cccc(NC(=O)Nc3ccc(C(F)(F)F)cc3)c2O[C@@H]1CN(C)Cc1ccc(C(F)(F)F)cc1 | 3 | nt | ? | 1 | nt | nt | nt | nt
CCS(=O)(=O)N1CCN(c2ccc([N+](=O)[O-])c(NCC3CCCO3)c2)CC1 (stereo unspecified) | -21* | -1 | 24 | 1 | 6 | -4 | 0.78 | -5.8
CC(C)Oc1ccc(C(=O)Nc2cccc3cccnc23)cc1 | -22* | 1 | ? | -2 | -11 | 3 | -14 | -1.1
CCOC(=O)c1c(NC(=O)Cc2cccs2)sc(C)c1C | -34* | -4 | nt | -1 | -9 | nt | nt | nt | HepG2 tox=11
O=C(OCc1cccc(Cl)c1)c1cc(S(=O)(=O)N2CCCCC2)ccc1N1CCOCC1 | 3 | -7 | nt | 9 | -9 | -12 | nt | nt
C[C@@H](NC(=O)C[C@@H]1CC[C@@H]2[C@H](COC[C@H](O)CN2C(=O)Nc2cccc(F)c2)O1)c1ccccc1 | -21* | nt | nt | 5 | nt | -2 | nt | ?
C=CCNC(=S)NC(=O)c1csc([N+](=O)[O-])c1 | -7 | 6 | -2 | 6 | 1 | -1 | nt | nt
CN1CCN(C(=O)C[C@H]2CC[C@H]3[C@@H](COC[C@@H](O)CN3C(=O)Nc3ccc(Cl)cc3)O2)CC1 | -19* | nt | nt | 2 | nt | -9 | nt | ?
COC(=O)c1cccc(CN2C(=O)SC(Nc3ccc(C)cc3)C2=O)c1 (stereo unspecified) | -16* | -3 | -8 | 5 | -17 | 0 | -20 | ?
O=C(Nc1ccc(N2CCOCC2)cc1)c1cc2c(s1)CCCC2 | -26 | -14 | -22 | -4 | 8 | nt | nt | nt
CO[C@H]1CC[C@@H]2CCOc3ccc(C#N)cc3C(=O)N(C)C[C@@H](OC)[C@@H](C)C(=O)N(C)C[C@H]1O2 | 2 | nt | 6[16.7 µM] | 6 | nt | 0 | nt | nt
CCOC(=O)c1c(C)[nH]c(C)c1S(=O)(=O)NCCN1CCN(c2ccccc2F)CC1 | -16* | -2 | 3 | 0 | 12 | 6 | -6.3 | -16
SMILES | rRNA inh HTS | PDI turbidity | Env fusion inh | ERp5 block | PvdQ acylase | FN deposition inh | AID977621 | AID977628 | others
CC1=CC(C)(C)N2C(=O)C3(NCCc4c3[nH]c3ccccc43)c3cc(C)cc1c32 (stereo unspecified) | -8 | 0 | 17 | 4 | -17 | -14 | nt | nt
C[C@H](CO)N1C[C@H](C)[C@H](CN(C)C(=O)Nc2ccc3c(c2)OCO3)Oc2ccc(NC(=O)Nc3ccc4c(c3)OCO4)cc2CC1=O | -3 | nt | nt | nt | nt | nt | nt | nt
O=C(Nc1cccc(S(=O)(=O)N2CCOCC2)c1)C1CCCCN1S(=O)(=O)c1ccccc1 (stereo unspecified) | -20 | 17 | 22 | 17 | -8 | -6 | nt | nt
CC(=O)Nc1ccc(S(=O)(=O)Nc2ccc(C)c([N+](=O)[O-])c2)cc1 | -26* | 6 | 19 | -4 | -11 | -8 | nt | ?
CCNC(=O)C[C@@H]1C=C[C@@H](NC(=O)C2CCC2)[C@@H](CO)O1 | -1 | nt | -12[16.7 µM] | -8 | nt | -25 | nt | nt
CCOc1ccc(NC(=O)CCc2nnc3ccc(N4CCC(C)CC4)nn23)cc1 | -20* | -2 | 10 | -5 | -7 | -8 | -1.4 | nt
O=C(CN1CCCCC1)Nc1ccccc1-c1ccccc1 | -15* | 4 | nt | -5 | 1 | nt | -2.8 | nt
Cn1c(=O)c2c(ncn2Cc2cccc(Cl)c2)n(C)c1=O | nt | -4 | -1 | nt | -5 | -3 | nt | nt
CC(C)[C@@H]1COCc2cn(nn2)CC[C@H](Cc2ccccc2)C(=O)N1 | 3 | nt | 5[16.7 µM] | -5 | nt | -4 | nt | nt
COc1ccccc1NC(=O)N1CCCCN2[C@H](CO)[C@@H](c3ccc(C#Cc4ccccc4)cc3)[C@H]2C1 | -34 | nt | nt | 0 | nt | nt | nt | nt
C[C@@H]1CN([C@@H](C)CO)C(=O)c2cccc(NS(=O)(=O)c3cn(C)cn3)c2O[C@H]1CN(C)C(=O)Nc1ccc(C(F)(F)F)cc1 | 0 | nt | nt | 8 | nt | -4 | nt | nt
O=C(Nc1ccc(-c2nnc3n2CCCCC3)cc1)c1cc2ccccc2o1 | -20* | 19 | 14 | -3 | -11 | 1 | -7.4 | -3.2
O=C(O)CSc1nc2ccccc2n1C1CCCCC1 | -22* | 4 | 9 | -11 | 8 | 9 | -9.2 | nt
C[C@@H]1CN([C@@H](C)CO)C(=O)Cc2cc(NC(=O)CCCCCC(=O)Nc3ccccc3N)ccc2O[C@H]1CN(C)S(=O)(=O)c1ccccc1 | -1 | nt | -5[16.7 µM] | 0 | nt | nt | nt | nt
